{
  "source": "paper PMC7808142",
  "about": "(ACS Omega, 2020)",
  "key": {"[1]": {"experiment": "Stability in rat plasma under different storage conditions", "type": "in vitro ADME", "details": "n = 5"}, "[2]": {"experiment": "Pharmacokinetics in rats after intravenous and oral administration", "type": "in vivo, Sprague-Dawley rats", "details": "rat; for AUC(0-inf) / AUC(0-t) / C0 / MRT last / Vd / clearance / half-life / Cmax / bioavailability / Tmax: male, Sprague-Dawley, plasma; for half-life: t1/2, rat; for half-life / Tmax / AUCextr / t1/2: n = 3", "summary_of_the_method": "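Male SD rats (220–250 g), fasted 12 h, with jugular vein cannulae placed 2 days earlier under pentobarbital. Groups of 3 received 5 mg/kg iv (2 mg/mL with 30% HP-β-CD) or 100 mg/kg po (10 mg/mL suspension in 0.5% CMC-Na). Plasma (50 μL) was mixed with terfenadine internal standard and analysed by MRM LC-MS/MS (calibration 1.00–1000 ng/mL). Parameters are mean ± SD.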"}, "[3]": {"details": "autosampler for 24 h (4 °C), spiked 2.00 ng/mL"}, "[4]": {"details": "autosampler for 24 h (4 °C), spiked 50.0 ng/mL"}, "[5]": {"details": "autosampler for 24 h (4 °C), spiked 800 ng/mL"}, "[6]": {"details": "long-term (30 days at -80 °C), spiked 2.00 ng/mL"}, "[7]": {"details": "long-term (30 days at -80 °C), spiked 50.0 ng/mL"}, "[8]": {"details": "long-term (30 days at -80 °C), spiked 800 ng/mL"}, "[9]": {"details": "three freeze/thaw cycles, spiked 2.00 ng/mL"}, "[10]": {"details": "three freeze/thaw cycles, spiked 50.0 ng/mL"}, "[11]": {"details": "three freeze/thaw cycles, spiked 800 ng/mL"}},
  "data": [
    {"smiles": "C[C@@H]1CC[C@H]2[C@@H](C)C(=O)O[C@@H]3O[C@@]4(C)CC[C@@H]1[C@]32O4", "note": "[deoxyartemisinin, Deoxyartemisinin]", "values": [
      {"measurement": "stability, measured concentration", "setting": "[1]; [3]", "result": "2.18 ± 0.10", "unit": "ng/mL"},
      {"measurement": "stability, accuracy (%, RE)", "setting": "[1]; [4]", "result": 99.0, "unit": "%"},
      {"measurement": "stability, measured concentration", "setting": "[1]; [4]", "result": "53.9 ± 1.66", "unit": "ng/mL"},
      {"measurement": "stability, accuracy (%, RE)", "setting": "[1]; [5]", "result": 99.0, "unit": "%"},
      {"measurement": "stability, measured concentration", "setting": "[1]; [5]", "result": "782 ± 26.3", "unit": "ng/mL"},
      {"measurement": "stability, accuracy (%, RE)", "setting": "[1]; [6]", "result": 101.5, "unit": "%"},
      {"measurement": "stability, measured concentration", "setting": "[1]; [6]", "result": "2.03 ± 0.07", "unit": "ng/mL"},
      {"measurement": "stability, accuracy (%, RE)", "setting": "[1]; [7]", "result": 108.4, "unit": "%"},
      {"measurement": "stability, measured concentration", "setting": "[1]; [7]", "result": "54.2 ± 1.91", "unit": "ng/mL"},
      {"measurement": "stability, accuracy (%, RE)", "setting": "[1]; [8]", "result": 96.0, "unit": "%"},
      {"measurement": "stability, measured concentration", "setting": "[1]; [8]", "result": "768 ± 50.2", "unit": "ng/mL"},
      {"measurement": "stability, measured concentration", "setting": "[1]; [9]", "result": "1.98 ± 0.08", "unit": "ng/mL"},
      {"measurement": "stability, accuracy (%, RE)", "setting": "[1]; [10]", "result": 109.1, "unit": "%"},
      {"measurement": "stability, measured concentration", "setting": "[1]; [10]", "result": "52.3 ± 0.99", "unit": "ng/mL"},
      {"measurement": "stability, accuracy (%, RE)", "setting": "[1]; [11]", "result": 109.1, "unit": "%"},
      {"measurement": "stability, measured concentration", "setting": "[1]; [11]", "result": "774 ± 16.0", "unit": "ng/mL"},
      {"measurement": "AUC(0-inf)", "setting": "[2]; iv, 5 mg/kg", "result": "222 ± 47.1", "unit": "ng·h/mL"},
      {"measurement": "AUC(0-t)", "setting": "[2]; iv, 5 mg/kg", "result": "219 ± 46.1", "unit": "ng·h/mL"},
      {"measurement": "C0", "setting": "[2]; iv, 5 mg/kg", "result": "1070 ± 173", "unit": "ng/mL"},
      {"measurement": "MRT last", "setting": "[2]; iv, 5 mg/kg", "result": "0.671 ± 0.183", "unit": "h"},
      {"measurement": "Vd", "setting": "[2]; iv, 5 mg/kg", "result": "48.3 ± 8", "unit": "L/kg"},
      {"measurement": "clearance", "setting": "[2]; iv, 5 mg/kg", "result": "385 ± 74.5", "unit": "mL/min/kg"},
      {"measurement": "half-life", "setting": "[2]; iv, 5 mg/kg, i.v. 5 mg/kg", "result": "1.12 ± 0.16", "unit": "h"},
      {"measurement": "AUC(0-inf)", "setting": "[2]; po, 100 mg/kg", "result": "71 ± 14.1", "unit": "ng·h/mL"},
      {"measurement": "AUC(0-t)", "setting": "[2]; po, 100 mg/kg", "result": "67.3 ± 14.2", "unit": "ng·h/mL"},
      {"measurement": "Cmax", "setting": "[2]; po, 100 mg/kg", "result": "62.4 ± 31.3", "unit": "ng/mL"},
      {"measurement": "MRT last", "setting": "[2]; po, 100 mg/kg", "result": "1.21 ± 0.388", "unit": "h"},
      {"measurement": "bioavailability", "setting": "[2]; po, 100 mg/kg", "result": "1.6 ± 0.317", "unit": "%"},
      {"measurement": "Tmax", "setting": "[2]; po, 100 mg/kg, p.o. 100 mg/kg", "result": "~0.39", "unit": "h"},
      {"measurement": "half-life", "setting": "[2]; po, 100 mg/kg, p.o. 100 mg/kg", "result": "1.12 ± 0.156", "unit": "h"},
      {"measurement": "time after which the compound could not be detected in blood", "setting": "[2]; i.v. 5 mg/kg", "result": 8, "unit": "h"},
      {"measurement": "AUCextr", "setting": "[2]; i.v. 5 mg/kg", "result": "1.33 ± 0.214", "unit": "%"},
      {"measurement": "t1/2", "setting": "[2]; i.v. 5 mg/kg, 5 mg/kg", "result": "1.45 ± 0.059", "unit": "h"},
      {"measurement": "time until which the compound was detectable in plasma (above LLOQ)", "setting": "[2]; p.o. 100 mg/kg", "result": 6, "unit": "h"},
      {"measurement": "AUCextr", "setting": "[2]; p.o. 100 mg/kg", "result": "5.33 ± 1.92", "unit": "%"}
    ]},
    {"smiles": "C[C@@H]1CC[C@H]2[C@@H](C)C(=O)O[C@@H]3O[C@@]4(C)CC[C@@H]1[C@]32OO4", "note": "[artemisinin, Artemisinin]", "values": [
      {"measurement": "stability, accuracy (%, RE)", "setting": "[1]; [3]", "result": 95.7, "unit": "%"},
      {"measurement": "stability, measured concentration", "setting": "[1]; [3]", "result": "1.91 ± 0.02", "unit": "ng/mL"},
      {"measurement": "stability, accuracy (%, RE)", "setting": "[1]; [4]", "result": 91.0, "unit": "%"},
      {"measurement": "stability, measured concentration", "setting": "[1]; [4]", "result": "45.5 ± 0.66", "unit": "ng/mL"},
      {"measurement": "stability, accuracy (%, RE)", "setting": "[1]; [5]", "result": 97.1, "unit": "%"},
      {"measurement": "stability, measured concentration", "setting": "[1]; [5]", "result": "777 ± 6.68", "unit": "ng/mL"},
      {"measurement": "stability, accuracy (%, RE)", "setting": "[1]; [6]", "result": 97.3, "unit": "%"},
      {"measurement": "stability, measured concentration", "setting": "[1]; [6]", "result": "1.95 ± 0.02", "unit": "ng/mL"},
      {"measurement": "stability, accuracy (%, RE)", "setting": "[1]; [7]", "result": 91.3, "unit": "%"},
      {"measurement": "stability, measured concentration", "setting": "[1]; [7]", "result": "45.7 ± 1.46", "unit": "ng/mL"},
      {"measurement": "stability, accuracy (%, RE)", "setting": "[1]; [8]", "result": 95.2, "unit": "%"},
      {"measurement": "stability, measured concentration", "setting": "[1]; [8]", "result": "762 ± 9.29", "unit": "ng/mL"},
      {"measurement": "stability, accuracy (%, RE)", "setting": "[1]; [9]", "result": 95.2, "unit": "%"},
      {"measurement": "stability, measured concentration", "setting": "[1]; [9]", "result": "1.90 ± 0.02", "unit": "ng/mL"},
      {"measurement": "stability, accuracy (%, RE)", "setting": "[1]; [10]", "result": 95.2, "unit": "%"},
      {"measurement": "stability, measured concentration", "setting": "[1]; [10]", "result": "47.6 ± 0.52", "unit": "ng/mL"},
      {"measurement": "stability, accuracy (%, RE)", "setting": "[1]; [11]", "result": 96.3, "unit": "%"},
      {"measurement": "stability, measured concentration", "setting": "[1]; [11]", "result": "770 ± 9.11", "unit": "ng/mL"},
      {"measurement": "AUC(0-inf)", "setting": "[2]; iv, 5 mg/kg", "result": "130 ± 39.1", "unit": "ng·h/mL"},
      {"measurement": "AUC(0-t)", "setting": "[2]; iv, 5 mg/kg", "result": "129 ± 38.9", "unit": "ng·h/mL"},
      {"measurement": "C0", "setting": "[2]; iv, 5 mg/kg", "result": "700 ± 166", "unit": "ng/mL"},
      {"measurement": "MRT last", "setting": "[2]; iv, 5 mg/kg", "result": "0.408 ± 0.066", "unit": "h"},
      {"measurement": "Vd", "setting": "[2]; iv, 5 mg/kg", "result": "45.1 ± 12.3", "unit": "L/kg"},
      {"measurement": "clearance", "setting": "[2]; iv, 5 mg/kg", "result": "674 ± 174", "unit": "mL/min/kg"},
      {"measurement": "half-life", "setting": "[2]; iv, 5 mg/kg, i.v. 5 mg/kg", "result": "0.77 ± 0.06", "unit": "h"},
      {"measurement": "AUC(0-inf)", "setting": "[2]; po, 100 mg/kg", "result": "318 ± 21.6", "unit": "ng·h/mL"},
      {"measurement": "AUC(0-t)", "setting": "[2]; po, 100 mg/kg", "result": "309 ± 22.3", "unit": "ng·h/mL"},
      {"measurement": "Cmax", "setting": "[2]; po, 100 mg/kg", "result": "65.1 ± 10.4", "unit": "ng/mL"},
      {"measurement": "MRT last", "setting": "[2]; po, 100 mg/kg", "result": "3.46 ± 0.249", "unit": "h"},
      {"measurement": "bioavailability", "setting": "[2]; po, 100 mg/kg", "result": "12.2 ± 0.832", "unit": "%"},
      {"measurement": "Tmax", "setting": "[2]; po, 100 mg/kg, p.o. 100 mg/kg", "result": "1.33 ± 0.58", "unit": "h"},
      {"measurement": "half-life", "setting": "[2]; po, 100 mg/kg, p.o. 100 mg/kg", "result": "2.22 ± 0.25", "unit": "h"},
      {"measurement": "time after which the compound could not be detected in blood", "setting": "[2]; i.v. 5 mg/kg", "result": 4, "unit": "h"},
      {"measurement": "AUCextr", "setting": "[2]; i.v. 5 mg/kg", "result": "0.967 ± 0.110", "unit": "%"},
      {"measurement": "t1/2", "setting": "[2]; i.v. 5 mg/kg, 5 mg/kg", "result": "0.773 ± 0.0598", "unit": "h"},
      {"measurement": "time until which the compound was detectable in plasma (above LLOQ)", "setting": "[2]; p.o. 100 mg/kg", "result": 12, "unit": "h"},
      {"measurement": "AUCextr", "setting": "[2]; p.o. 100 mg/kg", "result": "2.89 ± 0.999", "unit": "%"}
    ]}
  ]
}
